For six compounds, IC50 and Ratio results are on record in ChEMBL document CHEMBL1131132, “Acetylcholinesterase inhibitors: synthesis and structure-activity relationships of omega-[N-methyl-N-(3-alkylcarbamoyloxyphenyl)- methyl]aminoalkoxyheteroaryl derivatives” (J Med Chem, 1998).

One experiment addresses T1, Acetylcholinesterase (Rattus norvegicus, UniProt P37136).
T1 sequence (P37136 whole entry): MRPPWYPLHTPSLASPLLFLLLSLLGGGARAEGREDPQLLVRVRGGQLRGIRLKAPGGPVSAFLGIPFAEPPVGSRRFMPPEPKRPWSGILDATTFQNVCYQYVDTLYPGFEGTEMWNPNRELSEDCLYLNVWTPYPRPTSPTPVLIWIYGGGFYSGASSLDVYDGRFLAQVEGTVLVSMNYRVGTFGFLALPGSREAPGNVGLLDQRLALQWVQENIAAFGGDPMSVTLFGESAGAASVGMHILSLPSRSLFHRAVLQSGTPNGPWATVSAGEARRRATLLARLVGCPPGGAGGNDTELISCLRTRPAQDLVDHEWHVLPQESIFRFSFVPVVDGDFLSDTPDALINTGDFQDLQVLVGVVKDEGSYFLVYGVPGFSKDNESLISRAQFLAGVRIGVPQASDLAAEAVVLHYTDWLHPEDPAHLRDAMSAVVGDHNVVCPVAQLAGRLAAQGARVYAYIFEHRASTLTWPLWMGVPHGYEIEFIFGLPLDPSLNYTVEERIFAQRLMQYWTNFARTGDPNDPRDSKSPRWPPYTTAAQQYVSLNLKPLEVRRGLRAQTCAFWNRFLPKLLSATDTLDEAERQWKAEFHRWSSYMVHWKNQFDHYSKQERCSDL
Nature of the experiment: Inhibitory concentration against rat brain acetylcholinesterase AChE. Put shortly: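 Adult Wistar rat cerebral cortex, stored frozen, homogenized 1:200 w/v in 25 mM phosphate pH 7.4, warmed 37 °C 5 min, spun 50000g 15 min at 4 °C; pellet resuspended as AChE-enriched fraction. Compound in PBS pH 7.4 with tritiated ACh (final 0.4 mM), 15 min at 37 °C; stopped with chloroacetic acid/NaCl/NaOH; ³H-acetate extracted into isoamyl alcohol/toluene, scintillation counted.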

Experiment [1] deals with Cholinesterases; ACHE & BCHE (Homo sapiens) (UniProt P06276+P22303). Nature of the experiment: It is the ratio of IC50 for butyrl cholinesterase (BuChE ) to that of acetylcholinesterase (AChE). Format: protein assay. Put shortly:
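Ellman method, 0.1 M phosphate pH 8.0, 340 µM DTNB. AChE: human erythrocyte 0.035 unit/mL, 550 µM acetylthiocholine. BuChE: human serum 0.035 unit/mL, 550 µM butyrylthiocholine.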

Sequence of Cholinesterases; ACHE & BCHE (Homo sapiens) (P06276 whole entry, looked up): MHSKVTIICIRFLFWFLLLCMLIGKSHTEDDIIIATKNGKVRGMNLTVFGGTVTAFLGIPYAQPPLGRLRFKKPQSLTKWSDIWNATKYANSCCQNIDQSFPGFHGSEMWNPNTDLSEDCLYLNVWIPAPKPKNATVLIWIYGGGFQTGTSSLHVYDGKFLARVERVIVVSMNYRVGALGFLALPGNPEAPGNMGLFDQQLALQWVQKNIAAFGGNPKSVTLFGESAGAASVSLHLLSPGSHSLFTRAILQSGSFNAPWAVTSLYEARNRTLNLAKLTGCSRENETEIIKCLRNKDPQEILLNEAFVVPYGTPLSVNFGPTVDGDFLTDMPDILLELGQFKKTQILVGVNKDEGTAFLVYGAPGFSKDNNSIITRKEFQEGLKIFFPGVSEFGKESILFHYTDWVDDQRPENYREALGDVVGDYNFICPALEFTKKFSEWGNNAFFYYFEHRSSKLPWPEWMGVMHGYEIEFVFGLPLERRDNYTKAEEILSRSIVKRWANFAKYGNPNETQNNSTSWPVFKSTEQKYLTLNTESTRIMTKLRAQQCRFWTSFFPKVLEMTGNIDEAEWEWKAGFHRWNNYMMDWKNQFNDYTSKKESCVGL
Sequence of Cholinesterases; ACHE & BCHE (Homo sapiens) (P22303 whole entry, looked up): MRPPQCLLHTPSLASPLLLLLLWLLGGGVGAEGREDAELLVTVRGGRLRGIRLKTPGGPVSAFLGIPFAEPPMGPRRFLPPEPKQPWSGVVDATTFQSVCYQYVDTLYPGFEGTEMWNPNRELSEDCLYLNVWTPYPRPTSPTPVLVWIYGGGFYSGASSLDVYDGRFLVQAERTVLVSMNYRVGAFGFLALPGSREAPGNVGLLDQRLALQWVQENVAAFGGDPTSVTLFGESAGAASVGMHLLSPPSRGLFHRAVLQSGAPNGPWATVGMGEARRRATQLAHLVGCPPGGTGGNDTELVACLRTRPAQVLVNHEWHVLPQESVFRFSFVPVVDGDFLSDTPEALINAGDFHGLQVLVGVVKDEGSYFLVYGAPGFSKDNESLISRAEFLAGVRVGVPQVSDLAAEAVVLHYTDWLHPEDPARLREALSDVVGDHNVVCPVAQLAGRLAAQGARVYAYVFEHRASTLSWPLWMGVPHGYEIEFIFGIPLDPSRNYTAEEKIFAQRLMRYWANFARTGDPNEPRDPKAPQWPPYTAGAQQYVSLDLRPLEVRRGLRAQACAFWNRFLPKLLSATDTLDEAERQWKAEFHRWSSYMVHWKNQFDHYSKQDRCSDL

`CCCCCCCNC(=O)Oc1cccc(CN(C)CCCOc2ccc3ccc(=O)oc3c2)c1`: on Acetylcholinesterase, half-maximal inhibition (IC50) required 2 nM. Moreover, the Ratio in experiment [1] was determined as 5.

The compound `CNC(=O)Oc1cccc(CN(C)CCCCCOc2ccc3c(=O)c4ccccc4oc3c2)c1` showed a half-maximal inhibitory concentration (IC50) against Acetylcholinesterase of more than 100 nM. The Ratio in experiment [1] was found to be 101.

Compound `CNC(=O)Oc1cccc(CN(C)CCCOc2ccc3c(=O)cc(-c4ccccc4)oc3c2)c1` yielded a half-inhibitory concentration (IC50) on Acetylcholinesterase of 0.6 nM. The Ratio in experiment [1] turned out to be 8.2.

Take `CNC(=O)Oc1cccc(CN(C)CCCOc2ccc3ccc(=O)oc3c2)c1`: the midpoint of inhibition against Acetylcholinesterase, the IC50, lay at 1.5 nM. Also, the Ratio in experiment [1] amounted to 0.6.

On Acetylcholinesterase, `CCCCNC(=O)Oc1cccc(CN(C)CCCOc2ccc3c(=O)c4cccnc4oc3c2)c1` registered an IC50 of 70 nM. Further, in experiment [1], the Ratio stood at 2.7.

In turn, `CN(CCCOc1ccc2c(=O)c3ccccc3oc2c1)Cc1cccc(OC(=O)Nc2ccccc2)c1` came in with an IC50 against Acetylcholinesterase of more than 1000 nM. The Ratio in experiment [1] is 71.4.

In general, IC50 refers to the midpoint of a concentration-inhibition curve. High values mean weaker potency in that assay, low ones greater potency in that assay.
